GRIN3A LBD mod – binders of NR3A ligand-binding domain, primary screen, biophysical, differential scanning fluorimetry, uHTS; Glutamate receptor ionotropic, NMDA 3A (GRIN3A) ligand-binding domain; Tm shift relative to glycine control, % at 25 µM; 340,000 tested, 2.5% active; NR3A LBD differential scanning fluorimetry, Tm shift; 0% = protein alone, 100% = glycine-bound protein; AID 1259313, 2017;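 active means melting temperature shift of at least 10% of the positive control shift, at one fixed dose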
aDG glyco up – activators of alpha-DG glycosylation, primary screen, uHTS, Pro5-aDG cells, AlphaScreen; activation, % at 10 µM; 360,000 tested, 0.22% active; alpha-DG glycosylation AlphaScreen (IIH6); 0% Pro5, 100% B10-LARGE cell signal; AID 624168, 2012;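 active means activation of at least 8% versus controls, or a plate z-score of at least 8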;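 further: Pro5 are CHO cells carrying HIG-tagged alpha-DG that lacks glycosylation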
procasp3 activ – activators of human procaspase-3 D3A mutant, primary screen, biochemical, absorbance, PC-3 D3A mutant, single concentration. Caspase-3 (Homo sapiens), P42574. recombinant procaspase-3 D3A, Ac-DEVD-pNA absorbance 405 nm. activation, % at 8.5 µM. 330,000 tested, 0.11% active. AID 463141, 2010;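 active means activation above the mean of all tested compounds plus 3 SD, cut at about 21% in these data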
Target sequence (P42574 whole entry D9A/D28A/D175A): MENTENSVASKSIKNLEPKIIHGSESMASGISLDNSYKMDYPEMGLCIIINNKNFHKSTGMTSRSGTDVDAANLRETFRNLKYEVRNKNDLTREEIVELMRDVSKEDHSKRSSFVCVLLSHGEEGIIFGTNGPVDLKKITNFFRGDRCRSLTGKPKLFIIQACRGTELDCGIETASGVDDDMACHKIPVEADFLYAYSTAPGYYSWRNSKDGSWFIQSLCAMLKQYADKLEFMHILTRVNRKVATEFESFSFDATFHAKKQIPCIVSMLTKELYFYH
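System: Procaspase-3 D3A mutant. Medium: Zinc-free 300 mM NaCl, 50 mM HEPES, 0.01% Triton X-100. Schedule: 1 h preincubation plus 2 h reaction at 25 °C. Measured by: 405 nm absorbance of p-nitroaniline, reads at 0 and 120 min. Read-out: percent activation relative to control range.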
proCasp7 act – procaspase-7 activators, primary screen, counter-screen for procaspase-3 activator project, biochemical, absorbance, HTS, human; Caspase-7 (Homo sapiens), P55210; recombinant procaspase-7, Ac-DEVD-pNA absorbance 405 nm; D23A/D198A/D206A triple mutant, cannot self-cleave; scale: DMSO 0, 5 µM enzyme 100; activation, % at 8.5 µM; 330,000 tested, 0.093% active; AID 463210, 2010;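 active means percent activation above the screen-wide mean plus 3 SD, cut at about 25% in these data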
Target sequence (P55210 whole entry D23A/D198A/D206A): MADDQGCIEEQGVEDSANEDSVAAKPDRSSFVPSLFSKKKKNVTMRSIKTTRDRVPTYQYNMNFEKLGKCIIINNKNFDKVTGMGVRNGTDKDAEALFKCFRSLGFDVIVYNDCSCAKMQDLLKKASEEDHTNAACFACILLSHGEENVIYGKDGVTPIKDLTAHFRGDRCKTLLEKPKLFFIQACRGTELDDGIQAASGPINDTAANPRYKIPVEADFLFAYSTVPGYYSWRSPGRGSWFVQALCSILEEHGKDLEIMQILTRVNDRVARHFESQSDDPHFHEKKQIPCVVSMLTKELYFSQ
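Detection: p-Nitroaniline absorbance at 405 nm, read at 0 and 120 min; system: Uncleavable procaspase-7 mutant enzyme; evaluation: % activation from two-timepoint absorbance difference, scaled to controls; times: 1 h enzyme–compound preincubation and 2 h substrate reaction, both 25 °C; buffer or medium: Zinc-free HEPES pH 7.4 with 300 mM NaCl, 0.01% Triton X-100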
MPTP block – mitochondrial permeability transition pore inhibitors, primary screen, biochemical, isolated mouse mitochondria, absorbance. Ca2+ swelling absorbance, 30 min. inhibition, % at 10 µM. 360,000 tested, 1.4% active;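 active means inhibition of 50% or more, scaled per plate between neutral and stimulator controls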
Of the large screens only hits and unclear results are named; the others gave an inactive call. A selection: hits, their analogues and other compounds. The true share with any hit is near 3.7%.

COCCCNC(=O)CCc1nc2cccnc2n1Cc1ccccc1	none
CC(=O)c1cccc(OCC(=O)N(CCC2=CCCCC2)c2c(N)n(Cc3ccccc3)c(=O)[nH]c2=O)c1	none (no result: procasp3 activ, proCasp7 act)
CCN(CC)S(=O)(=O)c1cccc(N=Nc2c(O)c3ccccc3oc2=O)c1	none
CCOc1ccc(NC(=O)CN(C)C(=O)c2ccc(=O)[nH]c2)cc1OCC	none (no result: procasp3 activ, proCasp7 act)
O=C(O)c1ccccc1NS(=O)(=O)c1ccc(NN=Cc2cccc(Cl)c2)c([N+](=O)[O-])c1	GRIN3A LBD mod 31.9
O=C(CCC1COc2ccccc2O1)Nc1ccc(Cl)cn1 (stereo unspecified)	GRIN3A LBD mod 12
CCCC(O)(CCC)C(=O)NN1CCCCC1	GRIN3A LBD mod 27
CC1(c2nnnn2-c2ccc3c(c2)OCCO3)CCC(=O)N1CCOc1ccccc1 (stereo unspecified)	none (no result: GRIN3A LBD mod, procasp3 activ, proCasp7 act)
CCOC(=O)C1(C)CCN1C(=O)c1cccc(C#N)c1 (stereo unspecified)	none (no result: GRIN3A LBD mod, procasp3 activ, proCasp7 act)
Cc1cc(OCC(=O)Nc2ccc(CN3CCOCC3)cc2)ccc1Cl	none (no result: procasp3 activ, proCasp7 act)
O=C(CSc1nc2ccccc2s1)Nc1ccc(Cl)c(S(=O)(=O)N2CCOCC2)c1	none
CSc1nc(N)nc(SCC(=O)c2ccc(C)cc2)c1C#N	GRIN3A LBD mod 20
COc1cc(OC)cc(C(=O)N[C@H](C(=O)OCC(=O)Nc2ccc3c(c2)OCO3)C(C)C)c1	none
Cc1cc(=O)n2[nH]c(SCc3ccccc3Cl)nc2n1	GRIN3A LBD mod 18
CC(Nc1ccc2ccccc2c1)C(=O)N/N=C/c1ccncc1 (stereo unspecified)	none
CCN=c1scc(-c2ccc(F)cc2)n1/N=C/c1ccccn1	none
COc1ccccc1NS(=O)(=O)c1ccc(N/N=C/C=C/c2ccccc2[N+](=O)[O-])c([N+](=O)[O-])c1	none
O=C(NNC(=O)c1cc(-c2ccc(Cl)cc2Cl)nc2ccccc12)Nc1ccccc1	GRIN3A LBD mod 30
O=C(CSc1ccc2ccccc2c1Br)Nc1cccc(S(=O)(=O)NC2=NCCCCC2)c1	GRIN3A LBD mod 12
O=C(N/N=C/c1cccn1-c1ccc([N+](=O)[O-])cc1)c1cccnc1	none
CCc1cc2cc(C)c(C)cc2nc1SCC(=O)NNC(=O)c1ccco1	GRIN3A LBD mod 13.2
COC(=O)c1ccc(CNC(=O)CC[C@H]2O[C@@H](n3cc(C)c(=O)[nH]c3=O)C[C@@H]2O)cc1	none (no result: GRIN3A LBD mod, procasp3 activ, proCasp7 act)
COc1cc(C(=O)NC(=S)Nc2ccc(NC(=O)c3ccco3)cc2)cc(OC)c1OC	GRIN3A LBD mod 22
O=c1[nH]c(-c2ccc(O)cc2)nc2scc(-c3cccs3)c12	GRIN3A LBD mod 18.8
c1ccc(-c2nnc(-c3ccccc3)c(-c3c[nH]c4ccccc34)n2)cc1	GRIN3A LBD mod 15
CC(=NNC(=O)C(C)SC(C)C(=O)NN=C(C)c1cccnc1)c1cccnc1 (stereo unspecified)	none (no result: procasp3 activ, proCasp7 act)
O=C(Nc1ccc2nn(-c3ccccc3)nc2c1)c1ccc(Br)o1	GRIN3A LBD mod 19
c1ccc(-c2nc(-c3cccs3)[nH]c2-c2ccccc2)cc1	none
O=C(O)c1ccccc1NS(=O)(=O)c1ccc(NN=Cc2ccc(F)cc2)c([N+](=O)[O-])c1	GRIN3A LBD mod 12.4
CC[C@@H]1C(c2cccc(C)c2)=NN(c2ccccc2)[C@H]1C(=O)N1CCOC1=O	none
COCCCn1c(C(=O)Nc2ccc3c(c2)OCO3)cc2c(=O)n3cccc(C)c3nc21	none (no result: GRIN3A LBD mod, procasp3 activ, proCasp7 act)
O=C(CN1c2ccccc2Sc2ccccc21)N/N=C/c1ccc(Cl)cc1	GRIN3A LBD mod 11.1
Cc1cccc(NC(=O)c2ccc([N+](=O)[O-])s2)n1	aDG glyco up 7.2
O=C(Nc1ccc2c(c1)Cc1ccccc1-2)c1ccco1	GRIN3A LBD mod 22.0
O=C(O)c1ccc(/C=N/Nc2ccc(Cl)nn2)cc1	none
COC(=O)c1ccc(C(=O)OC)c(NC(=O)COC(=O)CC2CC3CCC2C3)c1 (stereo unspecified)	GRIN3A LBD mod 18.7
Brc1ccc(/C=N/Nc2ccccc2)cc1	GRIN3A LBD mod 20
O=C(Nc1cccnc1)c1cc(F)c(F)cc1Cl	none
CCOC(=O)c1ccc(Nc2ccc(-c3ccc(OC)c(OC)c3)nn2)cc1	GRIN3A LBD mod 26
COc1ccc(C(=O)Nc2ccc(OC)c([N+](=O)[O-])c2)cc1Br	GRIN3A LBD mod 30.4
COc1ccccc1CNC(=O)c1ccccc1OCc1ccc(F)cc1	GRIN3A LBD mod 22.8
COc1ccc(-c2n[nH]c(C)c2-c2cscn2)c(O)c1	none
Cc1cc(-c2nc(C)c(-c3nnc(SCC(=O)Nc4cc(Cl)cc(Cl)c4)n3C)s2)no1	none
COc1cc2c(cc1OC)C(Cc1ccccc1[N+](=O)[O-])=NCC2	none (no result: procasp3 activ, proCasp7 act)
O=C(c1cnn2c(C(F)(F)F)cc(-c3ccccc3)nc12)N1CCCCC1c1cccnc1 (stereo unspecified)	none
CC(=O)Nc1cccc(NC(=O)c2cc(-c3cccnc3)nc3ccc(Br)cc23)c1	none
CC(CC(=O)c1ccccc1)=NCCCN=C(C)CC(=O)c1ccccc1	none (no result: GRIN3A LBD mod, procasp3 activ, proCasp7 act)
Cc1cc(NC(=O)c2ccc(C)c([N+](=O)[O-])c2)no1	none
COc1ccc(/C=N/Nc2nc(Nc3ccccc3)nc(N3CCCC3)n2)cc1	none
CCCC(=O)N1CCC1(C)C(=O)NS(=O)(=O)c1cccs1 (stereo unspecified)	none (no result: GRIN3A LBD mod, procasp3 activ, proCasp7 act)
Oc1ccc(/C=N/Nc2ccnc3cc(Cl)ccc23)cc1O	GRIN3A LBD mod 21
CCOc1cc(/C=C2\C(=N)N3N=C(S(C)(=O)=O)SC3=NC2=O)ccc1OCCOc1cccc(OC)c1	none
CCOc1ccc(NC(=O)Cn2nnc(-c3ccccc3NC(=O)c3cccs3)n2)cc1	GRIN3A LBD mod 15
Cc1c(Cl)sn(-c2ccc(Cl)cc2)c1=O	none (no result: procasp3 activ, proCasp7 act)
CC(=O)Nc1sc(N/N=C\c2cccc(Cl)c2)nc1-c1cccs1	GRIN3A LBD mod 14
Cc1ccc(C(=O)OCC(=O)NC2CCCCCC2)c(C)c1	none (no result: procasp3 activ, proCasp7 act)
CC(C)=CCn1c2ccc(NC(=S)NC3CC3)cc2c(=O)n1C	none (no result: GRIN3A LBD mod, procasp3 activ, proCasp7 act)
Cc1ccc(/C=C2/CNC/C(=C/c3ccc(C)cc3)C2=O)cc1	GRIN3A LBD mod 31 (no result: procasp3 activ, proCasp7 act)
COCCNC(=O)C1(C)CCN(Cc2ccc(C(C)C)cc2)C1 (stereo unspecified)	none (no result: GRIN3A LBD mod, procasp3 activ, proCasp7 act)
CN(C)CCCN(C(=O)c1ccc(S(=O)(=O)N2CCCCC2)cc1)c1nc2cc3c(cc2s1)OCO3	none
COc1ccc(Nc2nc(NCc3ccco3)nc(N/N=C/c3ccc(O)cc3)n2)cc1	GRIN3A LBD mod 19.1
O=C(N/N=C\c1ccc(-c2ccc([N+](=O)[O-])cc2)o1)C1COc2ccccc2O1 (stereo unspecified)	GRIN3A LBD mod 25.3
